Laboratory results published in ChEMBL document CHEMBL1921744, “Lipophosphonoxins: new modular molecular structures with significant antibacterial properties” (J Med Chem, 2011).
≈ marks a conversion by molar mass, not a printed value. Calls of active or inactive are those of the source. No cut-off for these calls is given here.

How the values were obtained:
Enterococcus faecalis [1] = assay: Antibacterial activity against Enterococcus faecalis CCM 4224 after 24 to 48 hrs by microdilution method; assay type: functional
Outline: (§1)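 Incubation 24/48 h at 37 °C. MIC read as the lowest concentration inhibiting growth. MBC determined by transferring 10 μL from wells onto blood agar, taken as the lowest concentration with no visible growth.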

Staphylococcus aureus [2] = assay: Antibacterial activity against Staphylococcus aureus CCM 4223 after 24 to 48 hrs by microdilution method; assay type: functional; outline: as §1
Bacillus subtilis [3] = assay: Antibacterial activity against Bacillus subtilis after 24 to 48 hrs by microdilution method; assay type: functional; outline: as §1
Streptococcus agalactiae = assay: Antibacterial activity against Streptococcus agalactiae after 24 to 48 hrs by microdilution method; assay type: functional; outline: as §1
[4] = Cytotoxicity against human Erythroid progenitor cells assessed as cell viability after 48 hrs by CellTiter-blue assay; assay type: cell-based
Outline: (§2)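 Normal human erythroid progenitor cells, expanded from umbilical cord blood, plated at 25000 cells/well immediately before compound addition (added as a 5× predilution in culture medium). Viability by CellTiter-Blue fluorescence 48 h after addition, normalized to untreated cells set as 100%.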

[5] = Cytotoxicity against human Erythroid progenitor cells assessed as maximum safe concentration after 48 hrs by CellTiter-blue assay; assay type: cell-based; details: read-out: Activity; outline: as §2
[6] = Induction of apoptosis in human Erythroid progenitor cells assessed as caspase 3/7 activation after 4 hrs by Caspase-Glo 3/7 assay
Outline: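 Cord-blood-derived human erythroid progenitor cells plated at 25000 cells/well and exposed to compound prediluted in medium. Caspase 3/7 activation read by Caspase-Glo 3/7 luminescence 4 h after addition, normalized to untreated control cells set as 100%.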

Bacillus subtilis [7] = assay: Inhibition of Bacillus subtilis RNA polymerase using [alpha-32P]-UTP at 1 mM pretreated for 5 mins measured after 15 mins by electrophoresis analysis
Outline: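 Reconstituted B. subtilis RNAP σA holoenzyme (6 nM) with supercoiled pLK7 template carrying the rrnB P1 promoter (4 ng/μL). Nucleotides: ATP/CTP/GTP 200 μM, UTP 10 μM plus 2 μM [α-³²P]-UTP. Compound at 1 mM; 5 min preincubation at 30 °C, started with RNAP, stopped after 15 min with formamide/EDTA.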

Escherichia coli [8] = assay: Antibacterial activity against Escherichia coli after 24 to 48 hrs by microdilution method; assay type: functional; outline: as §1
Pseudomonas aeruginosa = assay: Antibacterial activity against Pseudomonas aeruginosa after 24 to 48 hrs by microdilution method; assay type: functional; outline: as §1
Escherichia coli [9] = assay: Antibacterial activity against permeabilized Escherichia coli DH5[alpha] assessed as cell killing at 10 uM; assay type: functional
Outline: (§3)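 Competent (permeabilized) E. coli DH5α cells were mixed with 5 ng pUC18 (ampR) and serially diluted compound or buffer only. Steps: 30 min on ice, heat shock at 42 °C for 90 s, 5 min on ice, then LB without antibiotic for 1 h at 37 °C with shaking. Plated on LB agarose with ampicillin 100 μg/mL overnight at 37 °C. Colonies counted against the no-compound control.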

Enterococcus faecium [10] = assay: Antibacterial activity against vancomycin-resistant Enterococcus faecium VanA419/ana after 24 to 48 hrs by microdilution method; assay type: functional
Outline: (§4)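 Broth microdilution MIC on clinical isolates from Teaching Hospital Olomouc, stored at −80 °C. Compounds were serially diluted in brain heart infusion broth over 200–1.56 μg/mL (sometimes extended to 0.78 μg/mL), with an inoculum of 10⁵⁻⁶ CFU/ml per well. Plates were incubated at 37 °C and read at 24/48 h. MIC was taken as the lowest concentration inhibiting growth.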

[11] = system: Staphylococcus epidermidis; assay: Antibacterial activity against methicillin-resistant Staphylococcus epidermidis 8700/B after 24 to 48 hrs by microdilution method; assay type: functional; outline: as §4
Escherichia coli [12] = assay: Antibacterial activity against permeabilized Escherichia coli DH5[alpha] assessed as log reduction of colony forming unit at 10 uM; assay type: functional, organism-based; outline: as §3
Staphylococcus aureus [13] = assay: Antibacterial activity against methicillin-sensitive Staphylococcus aureus ATCC 29213; assay type: functional; outline: as §1
Staphylococcus aureus [14] = assay: Antibacterial activity against methicillin-resistant Staphylococcus aureus SR3637; assay type: functional
Enterococcus faecalis [15] = assay: Antibacterial activity against Enterococcus faecalis ATCC 29212; assay type: functional
Enterococcus faecalis [16] = assay: Antibacterial activity against vancomycin-resistant Enterococcus faecalis SR7914; assay type: functional
Enterococcus faecium [17] = assay: Antibacterial activity against Enterococcus faecium ATCC 19434; assay type: functional; outline: as §1
Enterococcus faecium [18] = assay: Antibacterial activity against vancomycin-resistant Enterococcus faecium SR7917; assay type: functional
Staphylococcus aureus [19] = assay: Antibacterial activity against methicillin-resistant Staphylococcus aureus 4591 after 24 to 48 hrs by microdilution method; assay type: functional; outline: as §4

With `CCCCCCCCCCCCCCCCOP(=O)(CCN1C[C@@H](O)[C@H](O)C1)OC[C@H]1O[C@@H](n2ccc(=O)[nH]c2=O)[C@H](O)[C@@H]1O` (stereo in doubt; 12i-P1) the Activity (Enterococcus faecalis [1]) was “Active”, the Activity (Staphylococcus aureus [2]) was “Active” and the Activity (Bacillus subtilis [3]) was “Active”. For the same compound, the Activity (Streptococcus agalactiae) was “Active”.
`CN(C)[C@@H]1C(O)=C(C(N)=O)C(=O)[C@@]2(O)C(O)=C3C(=O)c4c(O)cccc4[C@@](C)(O)[C@H]3C[C@@H]12` [TETRACYCLINE] gave an MIC (Bacillus subtilis [3]) of 2 µg/mL (≈ 4.5 µM) and an MIC (Streptococcus agalactiae) of 1 µg/mL (≈ 2.25 µM).
In the case of `CCCCCCCCCCCCCCCCOCCCOP(=O)(CCN1C[C@H](O)C[C@@H](O)C1)OC[C@H]1O[C@@H](n2ccc(=O)[nH]c2=O)[C@H](O)[C@@H]1O` (some centres undefined), the IC50 [4] is reported as 53 µg/mL (≈ 72.2 µM), the MNTC at 48 h [5] is reported as 31.2 µg/mL and the Activity [6] is reported as “Non-toxic”. For the same compound, the inhibition (Bacillus subtilis [7]) was “inactive”, the MIC (Escherichia coli [8]) was over 200 µg/mL and the MIC (Pseudomonas aeruginosa) was over 200 µg/mL. It also gave an MIC (Enterococcus faecalis [1]) of 200 µg/mL (≈ 273 µM), an MIC (Bacillus subtilis [3]) of 100 µg/mL (≈ 136 µM) and an MIC (Streptococcus agalactiae) of 6.25 µg/mL (≈ 8.52 µM).
For `CCCCCCCCCCCCCCCCOCCCOP(=O)(CCN1C[C@@H](O)[C@@H](O)[C@@H](O)C1)OC[C@H]1O[C@@H](n2ccc(=O)[nH]c2=O)[C@H](O)[C@@H]1O` (some centres undefined), the IC50 [4] was 149 µg/mL (≈ 199 µM), the MNTC at 48 h [5] was 62.5 µg/mL and the Activity [6] was “Non-toxic”. For the same compound, the inhibition (Bacillus subtilis [7]) was “inactive”, the MIC (Escherichia coli [8]) was over 200 µg/mL and the MIC (Pseudomonas aeruginosa) was over 200 µg/mL. It also gave an MIC (Streptococcus agalactiae) of 12.5 µg/mL (≈ 16.7 µM).
With `CCCCCCCCCCCCCCCCOCCCOP(=O)(CCN1C[C@@H](O)[C@H](O)C1)OC[C@H]1O[C@@H](n2ccc(=O)[nH]c2=O)[C@H](O)[C@@H]1O` (some centres undefined) the Activity (Escherichia coli [9]) was 90%, the MIC (Enterococcus faecium [10]) was 6.25 µg/mL (≈ 8.68 µM) and the MIC [11] was 3.13 µg/mL (≈ 4.35 µM). The IC50 [4] was 91 µg/mL (≈ 126 µM), the MNTC at 48 h [5] was 62.5 µg/mL and the Activity [6] was “Non-toxic”. For the same compound, the inhibition (Bacillus subtilis [7]) was “inactive”, the MIC (Escherichia coli [8]) was over 200 µg/mL and the MIC (Pseudomonas aeruginosa) was over 200 µg/mL. For the same compound, the Activity (Escherichia coli [12]) was “Active”, the MIC (Enterococcus faecalis [1]) was 12.5 µg/mL (≈ 17.4 µM) and the MIC (Bacillus subtilis [3]) was 6.25 µg/mL (≈ 8.68 µM). The MIC (Streptococcus agalactiae) was 3.13 µg/mL (≈ 4.35 µM).
In the case of `CCCCCCCCCCCCCCC[C@@H](NC[C@@H](NC(=O)N[C@H](C(=O)O)C(C)C)[C@@H]1CCNC(=N)N1)C(=O)NCCCN[C@H](C(=O)O)[C@H](O[C@@H]1O[C@H](CN)[C@@H](O)[C@H]1O)[C@H]1O[C@@H](n2ccc(=O)[nH]c2=O)[C@H](O)[C@@H]1O`, the MIC (Staphylococcus aureus [13]) is reported as 2 µg/mL (≈ 1.89 µM), the MIC (Staphylococcus aureus [14]) is reported as 4 µg/mL (≈ 3.79 µM) and the MIC (Enterococcus faecalis [15]) is reported as 2 µg/mL (≈ 1.89 µM). For the same compound, the MIC (Enterococcus faecalis [16]) was 4 µg/mL (≈ 3.79 µM), the MIC (Enterococcus faecium [17]) was 0.5 µg/mL (≈ 0.473 µM) and the MIC (Enterococcus faecium [18]) was 0.25 µg/mL (≈ 0.237 µM).
For `CCCCCCCCCCCCCCC[C@H](NC[C@@H](NC(=O)N[C@H](C(=O)O)C(C)C)[C@@H]1CCNC(=N)N1)C(=O)NCCCN[C@H](C(=O)O)[C@H](O[C@@H]1O[C@H](CN)[C@@H](O)[C@H]1O)[C@H]1O[C@@H](n2ccc(=O)[nH]c2=O)[C@H](O)[C@@H]1O`, the MIC (Staphylococcus aureus [13]) was 2 µg/mL (≈ 1.89 µM), the MIC (Staphylococcus aureus [14]) was 4 µg/mL (≈ 3.79 µM) and the MIC (Enterococcus faecalis [15]) was 4 µg/mL (≈ 3.79 µM). It also gave an MIC (Enterococcus faecalis [16]) of 4 µg/mL (≈ 3.79 µM), an MIC (Enterococcus faecium [17]) of 4 µg/mL (≈ 3.79 µM) and an MIC (Enterococcus faecium [18]) of 2 µg/mL (≈ 1.89 µM).
For `CCCCCCCCCCCCCCCCOCCCOP(=O)(CCN1C[C@H](O)[C@@H](O)C1)OC[C@H]1O[C@@H](n2ccc(=O)[nH]c2=O)[C@H](O)[C@@H]1O` (some centres undefined), the MIC (Enterococcus faecium [10]) was 6.25 µg/mL (≈ 8.68 µM), the MIC [11] was 6.25 µg/mL (≈ 8.68 µM) and the IC50 [4] was 47 µg/mL (≈ 65.3 µM). The MNTC at 48 h [5] was 31.2 µg/mL, the Activity [6] was “Non-toxic” and the inhibition (Bacillus subtilis [7]) was “inactive”. The MIC (Escherichia coli [8]) was over 200 µg/mL, the MIC (Pseudomonas aeruginosa) was over 200 µg/mL and the MIC (Enterococcus faecalis [1]) was 12.5 µg/mL (≈ 17.4 µM). The MIC (Bacillus subtilis [3]) was 6.25 µg/mL (≈ 8.68 µM) and the MIC (Streptococcus agalactiae) was 6.25 µg/mL (≈ 8.68 µM).
In the case of `CCCCCCCCCCCCCCCCOP(=O)(CCN1C[C@@H](O)[C@H](O)C1)OC[C@H]1O[C@@H](n2ccc(=O)[nH]c2=O)[C@H](O)[C@@H]1O` (single isomer, unassigned; diastereomer 2), the Activity (Enterococcus faecalis [1]) is reported as “Active”, the Activity (Staphylococcus aureus [2]) is reported as “Active” and the Activity (Bacillus subtilis [3]) is reported as “Active”. For the same compound, the Activity (Streptococcus agalactiae) was “Active”.
Work on `CCCCCCCCCCCCCCCCCCOP(=O)(CCN1C[C@@H](O)[C@H](O)C1)OC[C@H]1O[C@@H](n2ccc(=O)[nH]c2=O)[C@H](O)[C@@H]1O` (some centres undefined) yielded an MIC (Staphylococcus aureus [19]) of 200 µg/mL (≈ 290 µM), an MIC (Enterococcus faecium [10]) of 6.25 µg/mL (≈ 9.06 µM) and an MIC [11] of 6.25 µg/mL (≈ 9.06 µM). For the same compound, the IC50 [4] was 36 µg/mL (≈ 52.2 µM), the MNTC at 48 h [5] was 15.6 µg/mL and the Activity [6] was “Non-toxic”. The MIC (Escherichia coli [8]) was over 200 µg/mL, the MIC (Pseudomonas aeruginosa) was over 200 µg/mL and the MIC (Enterococcus faecalis [1]) was 6.25 µg/mL (≈ 9.06 µM). For the same compound, the MIC (Staphylococcus aureus [2]) was 12.5 µg/mL (≈ 18.1 µM), the MIC (Bacillus subtilis [3]) was 6.25 µg/mL (≈ 9.06 µM) and the MIC (Streptococcus agalactiae) was 3.13 µg/mL (≈ 4.54 µM).
